High-throughput results deposited in PubChem BioAssay by The Scripps Research Institute Molecular Screening Center.
OXTR potentiator = human OXTR potentiation. P30559. 320,000 tested, 0.061% active. activation, % at 3 µM. CHO-OTR cells, Fluo-8 calcium fluorescence, potentiator mode; 0% = oxytocin EC15, 100% = EC100. AID 2445;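 active means activation above that plate's cutoff, the mean activation of tested compounds plus 3 SD, cut at about 6.6% in these data, passing the limit was not always enough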;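 further: 100% uses oxytocin at 75 nM as the full agonist control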
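Assay system: CHO cell line stably expressing human OTR | Also added: Oxytocin at about EC15, sub-maximal agonist stimulus | Times: Compound 6 min at room temperature before oxytocin, 100 s read | Measured by: Fluo-8 intracellular calcium fluorescence, ex 470-495, em 515-575 nm | Controls: EC15 oxytocin alone as 0%, 75 nM oxytocin as 100%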
OXTR ag = activates the human oxytocin receptor. activation, % at 3 µM. 320,000 tested, 0.32% active. CHO-OTR cells, Fluo-8 calcium fluorescence; normalized: DMSO 0%, oxytocin 100%. P30559;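 active means activation above the mean of all tested compounds plus 3 SD, cutoff set per screening run, cut at about 20% in these data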;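 further: peak over basal fluorescence ratio from a 100 s FLIPR kinetic read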
V1R ag counter = V1a receptor agonism, counter-screen for OXTR agonists | P37288 | CHO-V1R cells, Fluo-8 calcium fluorescence, agonist mode; 0% DMSO, 100% 3 nM vasopressin | activation, % at 3 µM | 320,000 tested, 0.25% active | AID 2797;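 active means activation above the mean activation of all tested compounds plus 3 SD, per screening run, cut at about 20% in these data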;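 further: signal is peak over basal fluorescence ratio across a 100 second FLIPR read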
Target sequence (P37288 whole entry, looked up): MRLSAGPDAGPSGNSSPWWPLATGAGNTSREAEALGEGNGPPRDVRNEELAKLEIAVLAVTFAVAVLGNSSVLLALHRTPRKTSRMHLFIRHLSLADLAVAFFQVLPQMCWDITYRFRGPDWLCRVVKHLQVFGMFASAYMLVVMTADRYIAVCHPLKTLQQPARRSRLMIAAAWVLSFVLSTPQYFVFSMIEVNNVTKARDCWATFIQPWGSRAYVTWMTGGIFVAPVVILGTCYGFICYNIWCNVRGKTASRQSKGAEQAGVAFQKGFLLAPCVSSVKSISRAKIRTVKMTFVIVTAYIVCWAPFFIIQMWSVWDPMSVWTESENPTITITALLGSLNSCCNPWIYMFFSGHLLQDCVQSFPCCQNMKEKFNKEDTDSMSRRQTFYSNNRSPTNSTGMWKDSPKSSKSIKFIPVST
TAAR1 antagonist = antagonists of human TAAR1; 360,000 tested, 1.5% active; CHO RD-HGA16 TAAR1, Fluo-8 calcium fluorescence, antagonist; inhibition, % at 3 µM; Q96RJ0;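 active means inhibition above a per-plate cutoff, the mean inhibition of test compounds on that plate plus 3 SD, cut at about 49% in these data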;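 further: 0% = DMSO plus EC80 beta-PEA response and 100% = DMSO alone without agonist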
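Test system – hTAAR1-expressing CHO RD-HGA16 cells, Gα16-coupled · Reagent – β-PEA at EC80 concentration, post-compound challenge · Compound dosing – 3 µM, single point · Timing – 140 s kinetic read after compound, 140 s after agonist · Detection – Fluo-8 intracellular calcium dye fluorescence, real-time kinetic reads · Control set – DMSO and EC80 PEA controls · Repeats – n of 1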
TAAR1 agonist = human TAAR1 agonism; Q96RJ0; CHO RD-HGA16 TAAR1, Fluo-8 calcium fluorescence; vehicle wells 0%, saturating PEA agonist 100%; activation, % at 3 µM; 360,000 tested, 0.99% active;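 active means activation above the mean activation of all test compounds in the run plus 3 SD, cut at about 38% in these data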
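Assay system – CHO-derived RD-HGA16 cells with stable Gα16 and human TAAR1 · Compound dosing – one-point dosing at 3 µM (nominal) · Incubation – 17-24 h seeding, 75 min 37 °C dye, 30 min RT · Measured by – kinetic Fluo-8 calcium fluorescence · Control set – DMSO vehicle as 0%, PEA at EC100 as 100% · Repeats – single well for each compound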
TAAR1 nonsel count = nonselective antagonist in TAAR1 antagonist counter-screen; shares compounds with TAAR1 antagonist; counterscreen cell line, calcium fluorescence, antagonist mode; inhibition, % at 3 µM; 2,400 tested, 77% active; AID 651780; in the data active means inhibition above about 22%;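 further: CHO-Ga16 host cells stimulated with ATP at an EC80 level; 0% = agonist EC80 plus vehicle and 100% = vehicle without agonist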
TAAR1 antag conf = human TAAR1 antagonism, confirmed. shares compounds with TAAR1 antagonist. TAAR1-expressing cells, fluorescence antagonist read-out. inhibition, % at 3 µM. 2,400 tested, 40% active. AID 651785; in the data active means inhibition above about 49%;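 further: CHO-Ga16 host cells challenged with agonist PEA near its EC80; 0% = agonist at EC80 plus vehicle and 100% = vehicle with no agonist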
Ga16 ag counter = counter-screen for TAAR1 antagonists: nonselective Ga16 agonists; shares compounds with TAAR1 antagonist; activation, % at 3 µM; 2,400 tested, 18% active; AID 651953; Ga16-expressing cells, calcium fluorescence, agonist counterscreen; in the data active means activation above about 12%;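 further: 0% = vehicle wells and 100% = saturating stimulus response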
TAAR1 ag counter = counter-screen for human TAAR1 antagonists: TAAR1 agonists | activation, % at 3 µM | shares compounds with TAAR1 antagonist | hTAAR1 cell line, fluorescence activation, agonist mode | 2,400 tested, 2% active | AID 651955; in the data active means activation above about 37%;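 further: CHO cells stably expressing TAAR1 with calcium dye readout; 0% = DMSO vehicle and 100% = full agonist response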
An asterisk follows results filed as active; / = not tested or not shown. This is a sample that favours compounds with a hit; in the whole collection about 2.3% have one here.

SMILES | OXTR potentiator | OXTR ag | V1R ag counter | TAAR1 antagonist | TAAR1 agonist | TAAR1 nonsel count | TAAR1 antag conf | Ga16 ag counter | TAAR1 ag counter
O=C(Nc1nc2ccc(Cl)cc2s1)[C@@H]1CCCN1C(=O)c1cccs1 | -8.9 | 0.8 | 1.9 | -6.8 | -1.3 | / | / | / | /
O=C(O)CC(CC(=O)Nc1ccc(-n2ccc(C(F)(F)F)n2)cc1)c1ccccc1 (centres undefined) | -6.2 | -0.3 | -1.9 | -8.6 | 10.8 | / | / | / | /
COc1ccc(-n2nc(C(=O)NCC(=O)NCC3COc4ccccc4O3)c3ccccc3c2=O)cc1OC (centres undefined) | -4.6 | 1.6 | -0.7 | 57.7* | 13.2 | 27.4* | 49.2* | 7.4 | 4.6
Cc1cccc(N2CCN(C(=O)C3CCN(S(=O)(=O)c4cccc5cccnc45)CC3)CC2C)c1 (centres undefined) | -8.1 | 0.6 | 4.2 | 75.4* | 15.0 | 27.8* | 53.6* | 11.3 | 9.4
O=C(CSc1ccccc1)N/N=C/c1ccccc1O | -7.7 | 2.1 | 1.6 | 0.3 | 16.2 | / | / | / | /
Cc1noc(C)c1CSCC(=O)Nc1nc(-c2ccc(F)c(F)c2)cs1 | -16.0 | 0.9 | 4.7 | 81.5* | 9.8 | 49.2* | 58.0* | 9.4 | 4.1
O=C1N[C@@H](c2ccccc2)COC(=O)[C@H](Cc2ccc(F)cc2)CC/C=C/C[C@H]1CC(=O)N(CCO)Cc1ccccc1 | -8.3 | 1.0 | 0.5 | 60.6* | 15.3 | 32.2* | 47.4 | 13.4* | 12.8
COc1ccc(C2=NOC(Cn3nc(C(=O)NCc4ccccc4OC)cc3-c3ccccc3)C2)cc1 (centres undefined) | -15.0 | 3.6 | 2.1 | 68.2* | 16.4 | 32.6* | 52.8* | 9.6 | 5.6
COc1ccccc1CCn1cnc(-c2cccc(Cl)c2)c1CC(C)C | / | / | / | 51.2* | 13.9 | 32.6* | 52.0* | 8.9 | 38.0*
S=C1NCN(Cc2ccco2)CN1CCc1ccccc1 | -3.0 | 0.3 | -1.2 | -9.6 | 0.8 | / | / | / | /
CCn1cc(S(=O)(=O)c2ccc(OC)cc2)c(=O)c2cc(F)c(N3CCN(C)CC3)cc21 | -6.4 | -0.1 | 0.9 | -16.3 | 2.6 | / | / | / | /
O=C(/C=C/c1ccccc1)NC(=S)Nc1ccc(CN2CCOCC2)cc1 | -14.7 | 2.4 | 4.5 | 57.6* | 16.7 | 41.4* | 47.9 | 10.5 | 9.0
CCOc1ccccc1N1CCN(CC(=O)c2c(N)n(C)c(=O)n(C)c2=O)CC1 | 4.7 | -0.9 | 1.6 | -5.4 | 5.2 | / | / | / | /
CCCC(=O)N1CCCC1(C)C(=O)Nc1ccc(C)c(C)c1 (centres undefined) | / | / | / | 8.8 | -0.1 | / | / | / | /
O=C(N/N=C/c1cc([N+](=O)[O-])ccc1O)c1ccc2c(c1)OCCO2 | -7.7 | 0.3 | 0.9 | 2.5 | 2.5 | / | / | / | /
COCCN1C[C@@H](CO)O[C@@H](n2cnc3c(NCc4cc(OC)c(OC)c(OC)c4)ncnc32)C1 | / | / | / | -12.4 | 3.2 | / | / | / | /
COc1ccc(Cl)cc1Cn1c(C)c(C(=O)NCc2cccc(C(F)(F)F)c2)sc1=O | / | / | / | 11.5 | 2.3 | / | / | / | /
CSc1ccccc1C(=O)NCc1ccc(C)cc1 | 4.7 | -0.5 | 0.5 | 103.5* | -2.5 | 8.2 | 10.6 | 0.2 | 2.8
Cc1cc(C(=O)Nc2cccc(NC(=O)c3ccco3)c2)ccc1[N+](=O)[O-] | / | / | / | 57.9* | 10.6 | 14.2 | 26.1 | 8.0 | 3.7
COc1cccc2cc(CC(=O)c3cc(C)ccc3C)c(=O)oc12 | -8.8 | -0.4 | 1.3 | 58.4* | 10.1 | 29.3* | 48.6* | 5.8 | 4.3
CCOC(=O)c1cc(-c2ccccc2)nn1CC1CC(c2ccc(OC)cc2)=NO1 (centres undefined) | -9.1 | 1.4 | 1.1 | 34.6 | 0.6 | / | / | / | /
CC(=O)c1ccc(NC(=O)c2ccc(S(=O)(=O)c3ccccc3)cc2)cc1 | -9.0 | 6.6 | 6.7 | 69.4* | 20.6 | 38.7* | 61.1* | 12.4* | 15.7
CN1CCN(C(=O)C2CCCN(c3ncnc4c3nc3n4CCCCC3)C2)CC1 (centres undefined) | -12.9 | -0.9 | 0.4 | -23.7 | 1.9 | / | / | / | /
